Data from publication PMC6511231 (Cell reports, 2018).
“Also recorded” adds a separate entry of the source.

What was measured:
[1] = molecular target: human LIN28ΔF73A (Homo sapiens, UniProt Q9H9Z2, F73A); test: Competition / dose-response fluorescence polarization assay with LIN28ΔF73A; assay type: binding; details: preE-let-7f, preE-let-7a, preE-let-7d, preE-let-7g
Outline: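 Recombinant human LIN28ΔF73A (150 nM in the screening master mix; set at the FP-titration Kd for competition) was mixed with 2 nM FAM-labelled preE-let-7 probe (let-7f, -7a, -7d or -7g) in buffer M (100 mM NaCl, 20 mM Tris-HCl pH 7.0, 5 mM MgCl2, 10% glycerol, 5 mM DTT, 0.1% NP-40). Test compound was dispensed at 12 concentrations, 50 μM–20 nM. IC50 came from a 1:1 inhibition fit; each assay was run at least twice.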

[2] = molecular target: T1, mouse LIN28Δ, mouse TUT4 and pre-let-7g (Mus musculus, UniProt Q8K3Y3); test: LIN28-mediated let-7 oligouridylation assay; assay type: biochemical; details: 40 μM compound, 37°C, denaturing PAGE
T1 sequence (Q8K3Y3 16-184): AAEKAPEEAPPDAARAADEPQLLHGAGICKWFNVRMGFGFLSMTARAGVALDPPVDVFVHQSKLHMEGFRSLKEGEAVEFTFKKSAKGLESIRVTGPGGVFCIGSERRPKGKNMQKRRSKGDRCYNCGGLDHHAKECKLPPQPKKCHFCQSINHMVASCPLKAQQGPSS
T1 sequence (B2RX14 230-1424 partner): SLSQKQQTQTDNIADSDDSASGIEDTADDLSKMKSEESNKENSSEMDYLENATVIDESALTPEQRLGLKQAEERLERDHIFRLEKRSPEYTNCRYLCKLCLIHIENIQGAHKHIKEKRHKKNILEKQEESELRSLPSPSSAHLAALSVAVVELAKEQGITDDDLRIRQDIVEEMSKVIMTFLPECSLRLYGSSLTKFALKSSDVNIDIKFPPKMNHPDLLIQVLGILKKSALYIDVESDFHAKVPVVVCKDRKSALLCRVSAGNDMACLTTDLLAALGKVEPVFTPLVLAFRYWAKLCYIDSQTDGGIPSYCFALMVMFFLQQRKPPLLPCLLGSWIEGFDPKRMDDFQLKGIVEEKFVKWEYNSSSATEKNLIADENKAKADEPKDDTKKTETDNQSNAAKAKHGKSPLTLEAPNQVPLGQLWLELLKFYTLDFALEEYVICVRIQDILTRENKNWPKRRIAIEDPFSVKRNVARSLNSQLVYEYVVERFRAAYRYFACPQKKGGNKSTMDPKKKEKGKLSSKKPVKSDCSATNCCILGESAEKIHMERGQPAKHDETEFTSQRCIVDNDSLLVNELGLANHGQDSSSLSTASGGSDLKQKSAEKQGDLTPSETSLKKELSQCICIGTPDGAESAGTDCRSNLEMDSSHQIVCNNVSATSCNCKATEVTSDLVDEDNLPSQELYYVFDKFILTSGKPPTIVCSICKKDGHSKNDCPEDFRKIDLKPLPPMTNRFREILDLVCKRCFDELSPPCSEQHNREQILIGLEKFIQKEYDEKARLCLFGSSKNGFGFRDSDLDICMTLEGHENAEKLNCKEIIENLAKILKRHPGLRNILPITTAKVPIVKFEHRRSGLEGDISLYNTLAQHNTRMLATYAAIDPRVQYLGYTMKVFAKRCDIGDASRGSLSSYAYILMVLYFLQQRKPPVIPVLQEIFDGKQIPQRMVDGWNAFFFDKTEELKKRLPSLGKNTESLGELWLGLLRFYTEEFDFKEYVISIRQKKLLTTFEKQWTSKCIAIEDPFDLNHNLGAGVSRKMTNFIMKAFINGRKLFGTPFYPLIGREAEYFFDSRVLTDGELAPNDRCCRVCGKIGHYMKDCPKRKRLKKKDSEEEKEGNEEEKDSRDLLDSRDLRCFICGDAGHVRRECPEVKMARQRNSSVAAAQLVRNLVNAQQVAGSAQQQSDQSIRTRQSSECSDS
Outline: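 Mouse LIN28A, mouse TUT4 (230–1424) and in vitro-transcribed, T4 PNK-radiolabelled pre-let-7g were incubated with test compound (40 μM screen; 80 μM follow-up) for 40 min at 37°C. Buffer: 20 mM Tris 7.5, 5% glycerol, 6 mM MgCl2, 6 mM DTT, 50 μM ZnCl2, 40 mM KCl, 200 μM UTP. Reactions were stopped with EDTA/SDS/proteinase K (50°C, 30 min) and run on denaturing PAGE. RNA and DMSO served as controls.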

[3] = molecular target: TUT4 (Mus musculus, UniProt B2RX14); test: Uridylation assay without LIN28; assay type: biochemical
[4] = molecular target: human LIN28Δ (Homo sapiens, UniProt Q9H9Z2); test: Saturation transfer difference spectroscopy, LIN28Δ; assay type: binding; details: 100 μM compound, 5 μM LIN28
Outline: (§1)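 Protein was dialysed overnight into 20 mM Bis-Tris pH 6.0, 100 mM NaCl, 10% v/v glycerol-d8, 5 mM DTT and D2O. Test compound was dissolved in DMSO-d6. Samples held 100 μM compound and 5 μM protein in dialysis buffer. STD spectra were collected at 700 MHz, irradiating the macromolecule only at −2 ppm, with a 2 s transfer delay.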

[5] = molecular target: LIN28ΔK102 (Homo sapiens, UniProt Q9H9Z2, K102A); test: Saturation transfer difference spectroscopy, K102A mutant; assay type: binding; details: K102A mutation, compared with LIN28Δ
Outline: as §1

[6] = molecular target: human LIN28Δ:preE-let-7f complex (Homo sapiens, UniProt Q9H9Z2); test: Differential scanning fluorimetry; assay type: binding; details: SYPRO Orange; 63°C without compound
[7] = system: HeLaLIN28A; test: let-7-sensitive dual luciferase reporter assay, HeLaLIN28A; assay type: cell-based, human; details: LI71 50–100 μM, 48 hr
Outline: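 A HeLa clone stably expressing low-level FLAG-LIN28A plus the 8×let-7 Renilla/firefly dual-luciferase sensor was treated 48 hr with vehicle (DMSO) or test compound at the indicated concentrations. Dual luciferase activity was then assayed, with firefly as internal control. Runs used 3 or 5 biological replicates; Student's t test against vehicle.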

[8] = system: K562 leukemia cells; test: qPCR of microRNA species in K562 cells; assay type: cell-based, human; details: 100 μM, 48 hr
Outline: (§2)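 K562 leukaemia cells, or DKO+A mESCs (Lin28a/Lin28b double-knockout re-expressing wild-type LIN28A, in LIF/2i), were treated 48 hr with 100 μM test compound or vehicle. Total RNA was isolated with TRIzol and cDNA made with the miScript system. Mature and precursor microRNAs were quantified with specific primer assays relative to U6; n = 6 over two independent experiments.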

[9] = system: DKO+A mESCs; test: qPCR of let-7 species in DKO+A mESCs; assay type: cell-based, mouse; details: 100 μM, 48 hr, LIF/2i culture, vs vehicle
Outline: as §2

[10] = Solubility in solution; assay type: physicochemical; details: water / solution
[11] = Cellular toxicity; assay type: cell-based; details: high micromolar concentrations

human LIN28ΔF73A, sequence (Q9H9Z2 16-187 F73A): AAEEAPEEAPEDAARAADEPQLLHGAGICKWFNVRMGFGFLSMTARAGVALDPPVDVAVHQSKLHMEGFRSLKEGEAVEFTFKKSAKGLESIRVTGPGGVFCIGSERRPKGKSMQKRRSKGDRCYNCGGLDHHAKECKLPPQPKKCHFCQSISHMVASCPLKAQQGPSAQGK
human LIN28Δ, sequence (Q9H9Z2 16-187, stated change not applied): as the sequence (Q9H9Z2 16-187 F73A) above, with A58F counted along it
human LIN28Δ:preE-let-7f complex, sequence (Q9H9Z2 16-187, stated change not applied, one chain of several): as the sequence (Q9H9Z2 16-187 F73A) above, with A58F counted along it
LIN28ΔK102, sequence (Q9H9Z2 16-187 K102A): as the sequence (Q9H9Z2 16-187 F73A) above, with A58F, K87A counted along it

- IC50s with four let-7 pre-elements [1]: all within the low micromolar range
- Inhibition of LIN28-mediated oligouridylation [2]: completely inhibited
- Melting temperature of LIN28Δ:preE-let-7f complex with compound [6]: 60 °C
SMILES: CCOc1cccc2c1N[C@@H](c1ccc(C(=O)O)cc1)[C@H]1CC=C[C@@H]21 [LI71]
- Catalytic activity of TUT4 when LIN28 is not present [3]: does not abolish catalytic activity of TUT4
- Saturation transfer difference peaks [4]: saturation transfer difference peaks of LI71 occur
- Saturation transfer difference signal [5]: increases the saturation transfer difference signal
- Relative Renilla luciferase activity [7]: significantly reduce the relative Renilla luciferase activity
- let-7 precursor species [8]: not correlated with increased levels of let-7 precursor species
- miR-16 (non-LIN28-regulated microRNA) [8]: small but significant effect
- miR-93, miR-99a and miR-151 (non-LIN28-regulated microRNAs) [8]: did not observe significant effects
- Mature let-7 species ([8]; vs DMSO): significant increase in several let-7 species
- Mature let-7 species [9]: increased levels of mature let-7 species
- Solubility [10]: better water solubility; also recorded: ample solubility in solution
- Cellular toxicity [11]: low cellular toxicity
